Here are results for 11 compounds from ChEMBL document CHEMBL1177847, “Combating oxidative stress in epilepsy: design, synthesis, quantum chemical studies and anticonvulsant evaluation of 1-(substituted benzylidene/ethylidene)-4-(naphthalen-1-yl)semicarbazides” (Eur J Med Chem, 2010).

Series [1] concerns Mus musculus. As to the kind of experiment: Anticonvulsant activity against subcutaneous pentylenetetrazole-induced seizures in Swiss albino mouse at 300 mg/kg, ip after 4 hrs. Type of series: functional, organism-based. Further details: dose 300 mg/kg. The gist of the method:
(§1)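 Male Swiss albino mice (18–25 g) were dosed i.p. with the compound in 5% gum acacia/water at 30, 100 or 300 mg/kg. Thirty minutes later they received PTZ 85 mg/kg (CD97) and were watched for seizures over 4 h. Readings at 0.5 and 4 h gave the lowest dose active in half or more of the animals. Myoclonic jerks were noted separately.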

In series [2] the test system is Mus musculus. Description: Neurotoxicity in ip dosed Swiss albino mouse assessed as minimum dose required to cause impair in motor coordination after 0.5 hrs by rotarod test. To be noted: in vivo. Type of series: toxicity, organism-based. The essentials:
(§2)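 Rotarod motor-impairment test in male Swiss albino mice dosed i.p. at 30, 100 or 300 mg/kg in 5% gum acacia/water. Mice that fell off the rotating rod within 30 s during pretraining were excluded. The dose at which animals fell off was recorded at 0.5 and 4 h.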
(The rotarod test checks motor coordination on a turning rod.)

Series [3] concerns Mus musculus. Description: Anticonvulsant activity against maximal electroshock-induced seizures in ip dosed Swiss albino mouse assessed as minimum effective dose after 0.5 hrs. Conditions: read-out: MED. Type of series: functional. The essentials: (§3)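 Male Swiss albino mice (18–25 g) received the compound suspended in 5% gum acacia/water, i.p. at 30, 100 and 300 mg/kg (one to four animals per dose). Maximal electroshock was applied at 0.5 and 4 h. Protection meant abolition of the hind limb tonic extensor component. The lowest dose protecting half or more of the mice was recorded.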

Series [4] relates to Mus musculus. As to the kind of experiment: Anticonvulsant activity against subcutaneous pentylenetetrazole-induced seizures in ip dosed Swiss albino mouse assessed as minimum effective dose after 0.5 hrs. It is filed as functional. Conditions: read-out: MED. The essentials: as §1
In series [5] the test system is Mus musculus. Description: Anticonvulsant activity against maximal electroshock-induced seizures in ip dosed Swiss albino mouse assessed as minimum effective dose after 4 hrs. Type of series: functional. To be noted: read-out: MED. The essentials: as §3
On the technique in general: In the maximal electroshock model the usual endpoint is tonic extension of the hind limbs.

Series [6] deals with Mus musculus. As to the kind of experiment: Neurotoxicity in ip dosed Swiss albino mouse assessed as minimum dose required to cause impair in motor coordination after 4 hrs by rotarod test. Type of series: toxicity, organism-based. To be noted: in vivo. The essentials:
as §2

Series [7] deals with Mus musculus. As to the kind of experiment: Anticonvulsant activity against maximal electroshock-induced seizures in Swiss albino mouse at 300 mg/kg, ip after 4 hrs. Further details: dose 300 mg/kg. It is filed as functional, organism-based. The gist of the method: as §3
Series [8] deals with Mus musculus. As to the kind of experiment: Anticonvulsant activity against maximal electroshock-induced seizures in Swiss albino mouse at 300 mg/kg, ip after 0.5 hrs. Details: dose 300 mg/kg. Type of series: functional, organism-based. The essentials: as §3
Series [9] deals with Mus musculus. Description: Neurotoxicity in ip dosed Swiss albino mouse assessed as impair in motor coordination at 300 mg/kg, ip after 4 hrs by rotarod test. It is filed as toxicity, organism-based. Details: dose 300 mg/kg, route intraperitoneal. To be noted: in vivo. The gist of the method:
as §2

The subject of series [10] is Mus musculus. As to the kind of experiment: Anticonvulsant activity against subcutaneous pentylenetetrazole-induced seizures in ip dosed Swiss albino mouse assessed as minimum effective dose after 4 hrs. Type of series: functional. To be noted: read-out: MED. The gist of the method: as §1
Series [11] deals with Mus musculus. As to the kind of experiment: Neurotoxicity in ip dosed Swiss albino mouse assessed as impair in motor coordination at 300 mg/kg, ip after 0.5 hrs by rotarod test. Type of series: toxicity, organism-based. Further details: dose 300 mg/kg, route intraperitoneal. Conditions: in vivo. The gist of the method:
as §2

Calls of active or inactive are those of the source. No cut-off for these calls is given here.

In the case of `O=C(N/N=C/c1ccc(Br)cc1)Nc1cccc2ccccc12`, the result in the series on Mus musculus [1] was inactive. Further, the Activity with Mus musculus [2] and in the series on Mus musculus [6] was 300 mg/kg each time. Moreover, the minimal effective dose in the series on Mus musculus [3], in the series on Mus musculus [4] and with Mus musculus [5] was 300 mg/kg in each case.

On to `COc1cc(/C=N/NC(=O)Nc2cccc3ccccc23)ccc1O`, for which the outcome in the series on Mus musculus [1] and in the series with Mus musculus [7] was inactive. The Activity in the series with Mus musculus [2] and in the series with Mus musculus [6] was 100 mg/kg in each case. Moreover, the minimal effective dose in the series on Mus musculus [3] and with Mus musculus [4] was 300 mg/kg throughout.

With `C/C(=N\NC(=O)Nc1cccc2ccccc12)c1ccc(Cl)cc1`, the result in the series on Mus musculus [1] and in the series on Mus musculus [8] was inactive. Moreover, the Activity with Mus musculus [2] was 300 mg/kg; with Mus musculus [9], “Non-toxic”. Besides, the minimal effective dose with Mus musculus [4] and in the series on Mus musculus [5] was 300 mg/kg throughout.

For the compound `COc1cccc(/C=N/NC(=O)Nc2cccc3ccccc23)c1`, the outcome in the series with Mus musculus [1] and with Mus musculus [8] was inactive. Besides, the Activity was 100 mg/kg with Mus musculus [2] and “Non-toxic” with Mus musculus [9]. Further, the minimal effective dose in the series on Mus musculus [4] amounted to 100 mg/kg; in the series with Mus musculus [5] it was 300 mg/kg.

Take `NC(=O)N1c2ccccc2C=Cc2ccccc21` [CARBAMAZEPINE]: the figures for the Activity in the series with Mus musculus [2] and with Mus musculus [6] were 100 mg/kg and 300 mg/kg, respectively. Moreover, the minimal effective dose with Mus musculus [3] turned out to be 30 mg/kg; in the series on Mus musculus [4] it was 100 mg/kg; in the series with Mus musculus [5], 100 mg/kg; in the series on Mus musculus [10] it was 300 mg/kg.

Turning to `CCC1(C)CC(=O)NC1=O` (stereo unspecified) [ETHOSUXIMIDE], the result in the series on Mus musculus [1], in the series on Mus musculus [7] and with Mus musculus [8] was inactive. For the same compound, the Activity result in the series on Mus musculus [11] and with Mus musculus [9] was “Non-toxic” throughout. In addition, the minimal effective dose with Mus musculus [4] came to 300 mg/kg.

Take `C/C(=N\NC(=O)Nc1cccc2ccccc12)c1ccc(C)cc1`: the outcome in the series with Mus musculus [1], in the series on Mus musculus [7] and with Mus musculus [8] was inactive. Moreover, the Activity in the series on Mus musculus [2] and in the series with Mus musculus [6] was 300 mg/kg throughout. Also, the minimal effective dose in the series with Mus musculus [4] was 300 mg/kg.

Turning to `COc1ccc(OC)c(/C=N/NC(=O)Nc2cccc3ccccc23)c1`, the result with Mus musculus [1] and in the series with Mus musculus [8] was inactive. The Activity in the series on Mus musculus [2] is 300 mg/kg; in the series on Mus musculus [9], “Non-toxic”. For the same compound, the minimal effective dose with Mus musculus [4] and in the series on Mus musculus [5] was 300 mg/kg throughout.

As to `O=C(N/N=C/c1ccc(Cl)cc1)Nc1cccc2ccccc12`, the result in the series with Mus musculus [1] and in the series on Mus musculus [8] was inactive. The Activity in the series on Mus musculus [2] was 300 mg/kg; with Mus musculus [9], “Non-toxic”. The minimal effective dose in the series on Mus musculus [4] and in the series on Mus musculus [5] was 300 mg/kg each time.

Consider `O=C(N/N=C/c1ccccc1[N+](=O)[O-])Nc1cccc2ccccc12`, for which the result in the series on Mus musculus [1] and with Mus musculus [8] was inactive. In addition, the Activity was 300 mg/kg in the series with Mus musculus [2] and “Non-toxic” in the series with Mus musculus [9]. The minimal effective dose in the series with Mus musculus [4] and in the series on Mus musculus [5] was 300 mg/kg in each case.

In the case of `O=C(N/N=C/c1ccccc1Cl)Nc1cccc2ccccc12`, the result in the series on Mus musculus [1], with Mus musculus [7] and in the series on Mus musculus [8] was inactive. Moreover, the values for the Activity result in the series with Mus musculus [11] and with Mus musculus [6] were “Non-toxic” and 300 mg/kg, respectively. Moreover, the minimal effective dose in the series with Mus musculus [4] is 300 mg/kg.
